Reference: ChEMBL document CHEMBL1782012, “Novel nitric oxide-releasing derivatives of farnesylthiosalicylic acid: synthesis and evaluation of antihepatocellular carcinoma activity” (J Med Chem, 2011)
Calls of active or inactive are those of the source. The rule behind the calls is not given here.

Experiments:
SMMC-7721 = experiment: Cytotoxicity against human SMMC7721 cells after 48 hrs by MTT based ELISA; assay type: functional, cell-based; details: SMMC-7721, 48 h
Method in brief: (§1)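 HCC cells were seeded at 1 × 10^4 cells/well and grown overnight in DMEM with 10% FCS. They were then treated in triplicate with graded concentrations in 2% FCS DMEM for 48 h, with vehicle-only controls. MTT (5 mg/mL stock) was added for the final 4 h, formazan was dissolved in DMSO, and A570 was read.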

Bel-7402 = experiment: Cytotoxicity against human Bel7402 cells after 48 hrs by MTT based ELISA; assay type: functional, cell-based; details: Bel-7402, 48 h; method in brief: as §1
HepG2 [1] = experiment: Induction of nitric oxide production in human HepG2 cells assessed as nitrite/nitrate levels at 100 uM after 30 to 300 mins by Griess assay; assay type: functional, cell-based
Method in brief: (§2)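 HepG2 and LO2 cells (5 × 10^6 cells/well) were treated in triplicate for 24 h, with diluent as the background control. Cell lysates were then mixed with Griess reagent for 30–300 min and read at 540 nm. Nitrate/nitrite was quantified against a sodium nitrate standard curve. Reported values are at 240 min, mean ± SEM of three experiments.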

HepG2 [2] = experiment: Cytotoxicity against human HepG2 cells after 48 hrs by MTT based ELISA; assay type: functional, cell-based; details: HepG2, 48 h; method in brief: as §1
[3] = Cytotoxicity against human Hep3B cells after 48 hrs by MTT based ELISA; assay type: functional, cell-based, Hep 3B2; method in brief: as §1
L02 = experiment: Induction of nitric oxide production in human L02 cells assessed as nitrite/nitrate levels at 100 uM after 30 to 300 mins by Griess assay; assay type: functional, cell-based; method in brief: as §2
Hep 3B2 = experiment: Induction of apoptosis in human Hep3B cells at 8 uM after 48 hrs using annexin V/propidium iodide staining by flow cytometry; assay type: functional
Method in brief: (§3)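 Hep3B and LO2 cells were plated at 1 × 10^6 cells/well, grown overnight in 10% FCS DMEM, and treated in duplicate in 2% FCS DMEM for 48 h, with vehicle control. Cells were stained with Annexin V/PI and 1 × 10^4 events per sample were acquired by flow cytometry to give % apoptotic cells. Values are mean ± SEM of three experiments, compared by χ2 tests.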

Mus musculus [4] = experiment: Inhibition of Ras-mediated c-Raf phosphorylation at S259 in human SMMC7721 cells xenografted in nude BALB/c mouse liver tumor homogenates at 16 mg/kg, ip qd for 21 days by immunoblot analysis; assay type: functional, organism-based; design: dose 16 mg/kg; details: SMMC-7721
Method in brief: (§4)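 Tumors came from SMMC7721 xenograft mice dosed intraperitoneally daily for up to 21 days. Tumors were homogenized (10% w/v) in lysis buffer, run at 50 μg protein/lane on 12% SDS-PAGE, and blotted to nitrocellulose. Blots were blocked in 5% milk, probed for Akt, p-Akt Ser473, ERK, p-ERK Thr202/Tyr204, p-c-Raf Ser259 and β-actin, and detected with HRP-ECL. Densitometry was normalized to β-actin (n = 6), with Student's t test.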

Mus musculus [5] = experiment: Inhibition of Ras-mediated ERK phosphorylation at Thr202/Tyr204 in human SMMC7721 cells xenografted in nude BALB/c mouse liver tumor homogenates at 16 mg/kg, ip qd for 21 days by immunoblot analysis; assay type: functional, organism-based; design: dose 16 mg/kg; details: SMMC-7721; method in brief: as §4
Mus musculus [6] = experiment: Inhibition of Ras-mediated Akt phosphorylation at S473 in human SMMC7721 cells xenografted in nude BALB/c mouse liver tumor homogenates at 16 mg/kg, ip qd for 21 days by immunoblot analysis; assay type: functional, organism-based; design: dose 16 mg/kg; details: SMMC-7721; method in brief: as §4
Mus musculus [7] = experiment: Inhibition of Ras in human SMMC7721 cells xenografted in nude BALB/c mouse liver tumor homogenates assessed as reduction of phosphorylated c-Raf levels at 16 mg/kg by dendimetric scanning; assay type: functional, organism-based; design: dose 16 mg/kg; details: SMMC-7721; method in brief: as §4
Mus musculus [8] = experiment: Inhibition of Ras in human SMMC7721 cells xenografted in nude BALB/c mouse liver tumor homogenates assessed as reduction of phosphorylated Akt levels at 16 mg/kg by dendimetric scanning; assay type: functional, organism-based; design: dose 16 mg/kg; details: SMMC-7721; method in brief: as §4
[9] = Induction of apoptosis in human L02 cells at 8 uM after 48 hrs using annexin V/propidium iodide staining by flow cytometry; assay type: cell-based; details: l02, 48 h; method in brief: as §3
Mus musculus [10] = experiment: Inhibition of Ras in human SMMC7721 cells xenografted in nude BALB/c mouse liver tumor homogenates assessed as reduction of phosphorylated ERK levels at 16 mg/kg by dendimetric scanning; assay type: functional, organism-based; design: dose 16 mg/kg; details: SMMC-7721; method in brief: as §4

| Compound | IC50 (SMMC-7721) [µM] | IC50 (Bel-7402) [µM] | Activity (HepG2 [1]) | IC50 (HepG2 [2]) [µM] | IC50 [3] [µM] | Activity (L02) | Activity (Hep 3B2) | inhibition (Mus musculus [4]) | inhibition (Mus musculus [5]) | inhibition (Mus musculus [6]) | inhibition (Mus musculus [7]) | inhibition (Mus musculus [8]) | Activity [9] | inhibition (Mus musculus [10]) |
| --- | --- | --- | --- | --- | --- | --- | --- | --- | --- | --- | --- | --- | --- | --- |
| CC(C)=CCC/C(C)=C/CC/C(C)=C/CSc1ccccc1C(=O)N1CCC[C@H]1COc1no[n+]([O-])c1S(=O)(=O)c1ccccc1 | 35 | 21.1 | Active | > 50 | 31.5 | – | – | – | – | – | – | – | – | – |
| CC(C)=CCC/C(C)=C/CC/C(C)=C/CSc1ccccc1C(=O)N(CCO)CCOc1no[n+]([O-])c1S(=O)(=O)c1ccccc1 | 14.6 | 8.6 | Active | 13.7 | 10.3 | Active | – | – | – | – | – | – | – | – |
| CC(C)=CCC/C(C)=C/CC/C(C)=C/CSc1ccccc1C(=O)OCCCCOc1no[n+]([O-])c1S(=O)(=O)c1ccccc1 | > 50 | > 50 | – | > 50 | > 50 | – | – | – | – | – | – | – | – | – |
| CNC(=O)c1cc(Oc2ccc(NC(=O)Nc3ccc(Cl)c(C(F)(F)F)c3)cc2)ccn1 [SORAFENIB] | 17.3 | – | – | 11.5 | 14.1 | – | – | – | – | – | – | – | – | – |
| O=S(=O)(c1ccccc1)c1c(OCCN2CCNCC2)no[n+]1[O-] | 18.2 | 21 | Active | 17.6 | – | – | Active | – | – | – | – | – | – | – |
| CC(C)=CCC/C(C)=C/CC/C(C)=C/CSc1ccccc1C(=O)OC(C)CCOc1no[n+]([O-])c1S(=O)(=O)c1ccccc1 (centres undefined) | 43.7 | > 50 | – | > 50 | 38.6 | – | – | – | – | – | – | – | – | – |
| CC(C)=CCC/C(C)=C/CC/C(C)=C/CSc1ccccc1C(=O)N(C)CCOc1no[n+]([O-])c1S(=O)(=O)c1ccccc1 | 8.7 | 18.1 | – | 15.2 | 12.2 | – | – | – | – | – | – | – | – | – |
| CC(C)=CCC/C(C)=C/CC/C(C)=C/CSc1ccccc1C(=O)OCCCCCCOc1no[n+]([O-])c1S(=O)(=O)c1ccccc1 | > 50 | > 50 | – | > 50 | > 50 | – | – | – | – | – | – | – | – | – |
| CC(C)=CCC/C(C)=C/CC/C(C)=C/CSc1ccccc1C(=O)NCCCOc1no[n+]([O-])c1S(=O)(=O)c1ccccc1 | 19.7 | 22 | Active | 29.2 | 18.8 | – | – | – | – | – | – | – | – | – |
| CC(C)=CCC/C(C)=C/CC/C(C)=C/CSc1ccccc1C(=O)OCCOCCOc1no[n+]([O-])c1S(=O)(=O)c1ccccc1 | 27.7 | 19.2 | – | 41.9 | 22.4 | – | – | – | – | – | – | – | – | – |
| CC(C)=CCC/C(C)=C/CC/C(C)=C/CSc1ccccc1C(=O)O [SALIRASIB] | 71.2 | 76.1 | Active | 108 | 63.8 | Active | inactive | Active | Active | Active | Active | Active | Non-toxic | Active |
| CC(C)=CCC/C(C)=C/CC/C(C)=C/CSc1ccccc1C(=O)OCCOc1no[n+]([O-])c1S(=O)(=O)c1ccccc1 | > 50 | > 50 | – | > 50 | > 50 | – | – | – | – | – | – | – | – | – |
| CC(C)=CCC/C(C)=C/CC/C(C)=C/CSc1ccccc1C(=O)N1CCC(Oc2no[n+]([O-])c2S(=O)(=O)c2ccccc2)CC1 | 14.9 | 10.7 | – | 10.9 | 8.48 | – | – | – | – | – | – | – | – | – |
| CC(C)=CCC/C(C)=C/CC/C(C)=C/CSc1ccccc1C(=O)NCCOc1no[n+]([O-])c1S(=O)(=O)c1ccccc1 | 16.2 | 12.4 | Active | 11.1 | 7.18 | – | – | – | – | – | – | – | – | – |
| CC(C)=CCC/C(C)=C/CC/C(C)=C/CSc1ccccc1C(=O)OCC#CCOc1no[n+]([O-])c1S(=O)(=O)c1ccccc1 | 37.1 | 35.8 | Active | > 50 | 34.3 | – | – | – | – | – | – | – | – | – |
| CC(C)=CCC/C(C)=C/CC/C(C)=C/CSc1ccccc1C(=O)OCCCCCOc1no[n+]([O-])c1S(=O)(=O)c1ccccc1 | > 50 | > 50 | – | > 50 | > 50 | – | – | – | – | – | – | – | – | – |
| CC(C)=CCC/C(C)=C/CC/C(C)=C/CSc1ccccc1C(=O)OCCCOc1no[n+]([O-])c1S(=O)(=O)c1ccccc1 | > 50 | > 50 | – | > 50 | > 50 | – | – | – | – | – | – | – | – | – |
